The results in this text go back to the RNAGym collection of RNA variant scans (doi:10.1126/science.aae0568).

The labels stand for the following.
B1: tRNA (parent)
chain: GUUCCGUUGGCGUAAUGGUAACGCGUCUCCCUCCUAAGGAGAAGACUGCGGGUUCGAGUCCCGUACGGAACG

Fewer inactive variants are shown than the library holds.

In this series the parent is B1. The experiment in a line: yeast fitness relative to wild type (ratio to wild type); higher = fitter; tRNA-Arg(CCU), competitive growth, 37 C, YPD. In outline: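 Start and end populations of a pooled competition were compared by 100-nucleotide paired-end sequencing of gene amplicons. The Saccharomyces cerevisiae strains carried tRNA-Arg(CCU) gene variants at the native genomic locus, synthesised with a 3% per-site mutation rate at 69 sites, and competed in YPD at 37°C for 24 hours in six parallel replicates. Darwinian fitness relative to wild type was based on the change in genotype frequencies. Genotypes required ≥ 100 starting reads, and estimates < 0.5 were set to 0.5.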
On to U2G A40U C46G, for which the yeast fitness is at most 0.5. In the case of U2G G6A C49G, the yeast fitness is at most 0.5.

For the variant U2G C11G G12A A20U C30G C49G U53G, the yeast fitness was at most 0.5. As for U2G C27G C66U G67C A70G, the yeast fitness is at most 0.5. Turning to U2G A20U A43U, the yeast fitness was determined as 0.594.

In the case of U2G C5G A21C A43U G50A G52U A69C, the yeast fitness is at most 0.5.

In the case of U2G A69U, the yeast fitness is 0.743. Turning to U2G A69C, the yeast fitness came out at 0.93. For U2G A69G, the yeast fitness stood at 0.975.

Turning to U2G G10C G67C, the yeast fitness was at most 0.5.

Take U2G A20U G25C C49G A65C A70U: the yeast fitness is at most 0.5. The result for U2G A20U U32A C46G reads at most 0.5; that for U2G A21U G67C, at most 0.5. Regarding U2G C34G C46U G48C U54G, the yeast fitness was found to be 0.709. Take U2G C24A C33U A40G G51C A57U: the yeast fitness is at most 0.5. On to U2G G9A C22A C24A A43C, for which the yeast fitness was at most 0.5.

Take U2G G25C G52A A57C A70C: the yeast fitness was at most 0.5. Regarding U2G G25C G52A, the yeast fitness is at most 0.5. On to U2G A15G G17A G52C C66A, for which the yeast fitness is at most 0.5.

Consider U2G G44A, for which the yeast fitness amounted to 0.849.

With U2G A45C C61U, the yeast fitness turned out to be 0.615. As for U2G C11G C62U, the yeast fitness amounted to 0.609. The figure for U2G C11U A45C U53G A69U is 0.544; for U2G G17C C33U U47A it is 0.535.

In the case of U2G C31G A57U, the yeast fitness was at most 0.5. Consider U2G A14G C29G A37U C62G C66U, for which the yeast fitness is at most 0.5. For the variant U2G C22G G41C G68A, the yeast fitness amounted to 0.573. As for U2G G6A C55U, the yeast fitness is at most 0.5. Regarding U2G A42U A70U, the yeast fitness worked out at 0.539. For the variant U2G C55A C60G C62G, the yeast fitness is at most 0.5. Regarding U2G G9A U16G C62U U64C, the yeast fitness was at most 0.5. With U2G C11G A20U C22U C34U C49A G52A, the yeast fitness was at most 0.5.

On to U2G C4G A21C, for which the yeast fitness amounted to 0.725.

Take U2G C4A C22U U28G A42U U64C: the yeast fitness is at most 0.5. In the case of U2G C33U A36U A43C A69C, the yeast fitness was found to be 0.767.

For U2G C27G C66U, the yeast fitness is at most 0.5. Take U2G G48A G58C C61A: the yeast fitness was at most 0.5. For the variant U2G A20C C33A, the yeast fitness was at most 0.5. In the case of U2G C27U C55U, the yeast fitness was at most 0.5. On to U2G A15U U47A C62A, for which the yeast fitness is at most 0.5.

As to U2G C11U A15U U47A, the yeast fitness worked out at 0.578. On to U2G A14U A20G C33G A70C, for which the yeast fitness is at most 0.5. The result for U2G A36U G68C reads 0.605; that for U2G C34G G67U, at most 0.5.

In the case of U2G G12A G41C, the yeast fitness was 0.596. Take U2G A36G: the yeast fitness amounted to 0.953. The figure for U2G A15C C24U C55U A65G is at most 0.5. Turning to U2G A15C A36C, the yeast fitness was 0.649.

Consider U2G C11U A45C U53G A65G, for which the yeast fitness is at most 0.5. With U2G A21G C61G, the yeast fitness is at most 0.5. In the case of U2G A37C C49U A70C, the yeast fitness is at most 0.5. As for U2G A21G U47C A69C, the yeast fitness was at most 0.5. Turning to U2G G10C A65C, the yeast fitness was at most 0.5. In the case of U2G C11U C55G, the yeast fitness was at most 0.5. With U2G C4U U7G C11G A15C G18A C55U, the yeast fitness is 0.75. For U2G A40U C55U A69U, the yeast fitness was at most 0.5.

Consider U2G C34U A36C C61A, for which the yeast fitness was at most 0.5. On to U2G A21C C22G, for which the yeast fitness amounted to 0.541. As to U2G A21C C22U, the yeast fitness is 0.575. Take U2G A20U C34A C55G C66A: the yeast fitness is at most 0.5. The figure for U2G C49G G50C A70C is at most 0.5. For the variant U2G G10C G63A, the yeast fitness is at most 0.5. The figure for U2G A69C A70G is 0.57. On to U2G A40U C49A G58C G63C, for which the yeast fitness is at most 0.5.

Turning to U2G A21C C46G C49G, the yeast fitness was at most 0.5. Turning to U2G C24G C29G C31G A69C, the yeast fitness is at most 0.5. For U2G C34G C49G C61U A69G, the yeast fitness is at most 0.5.

For the variant U2G C27U C46G, the yeast fitness came out at 0.564.

As for U2G G41C A65C, the yeast fitness stood at 0.534. For U2G A21G A57C, the yeast fitness is at most 0.5.

Consider U2G G6A G23A C29G G50U C55A, for which the yeast fitness is at most 0.5. On to U2G C5A U19A C30G C55U G68C, for which the yeast fitness is at most 0.5. As to U2G G51A C60U, the yeast fitness is at most 0.5. As to U2G C31G A42G A57U, the yeast fitness was at most 0.5. The figure for U2G C22G U28A C31G C55A G68C is at most 0.5.

On to U2G C4U A36U, for which the yeast fitness is 0.587. Regarding U2G G44C C60U A69G, the yeast fitness is at most 0.5. On to U2G C33A, for which the yeast fitness turned out to be 0.632.

In the case of U2G C27G G52C, the yeast fitness was at most 0.5. The figure for U2G G38A G52C C61A is 0.555.

As for U2G G12A U13A G25C U28A C33A G67U, the yeast fitness was at most 0.5.

Consider U2G C49A A57C, for which the yeast fitness was at most 0.5. For U2G C31U G48C C62A, the yeast fitness was at most 0.5.

With U2G A21G U32C U59G C66U A70C, the yeast fitness was at most 0.5. The result for U2G C24G C29G C31A reads at most 0.5; that for U2G A14G C62G A70U, at most 0.5; that for U2G G9C C60A, at most 0.5. The figure for U2G A21C C22G A45G G51A is 0.697. For the variant U2G G12A C31G C33G A40U G52A C60G C62U, the yeast fitness was at most 0.5. The figure for U2G C22U C24G G51C C60U G67A is at most 0.5. As to U2G A14U A20G C33G C61U A70C, the yeast fitness was at most 0.5. The figure for U2G C4U C61A C62U A65U is 0.521; for U2G A36G A40U A43U G56C A57U it is at most 0.5; for U2G G18A C49U G52A G68C it is at most 0.5. On to U2G C4U C55U, for which the yeast fitness amounted to 0.679.

Turning to U2G A57C, the yeast fitness is 0.533. With U2G C22U C24G G63A A69C, the yeast fitness was at most 0.5. For U2G G6A U53G U54G C55A, the yeast fitness was at most 0.5. The result for U2G C4A A43U reads 0.717; that for U2G G9C, 0.755; that for U2G A45U C60U, 0.549. The figure for U2G C22U A40U is at most 0.5; for U2G C27U C46U G63A it is 0.811; for U2G C33A G39C A69U it is at most 0.5. As to U2G A14U A20G C33G G67U A69C, the yeast fitness is at most 0.5. For U2G G25A A65C, the yeast fitness was 0.637. U2G C5A G12A C55G: the yeast fitness is at most 0.5. Regarding U2G G12A G41C A57U, the yeast fitness is at most 0.5. As to U2G C5A G23A U28C U59C C60G, the yeast fitness is at most 0.5. In the case of U2G C34G A43C, the yeast fitness was 0.552. Turning to U2G G9C A20G A42C A43G C46G C49U A69C, the yeast fitness was at most 0.5. On to U2G A14G C29G A37U, for which the yeast fitness was at most 0.5. U2G G9C A15U U19C: the yeast fitness was at most 0.5. Regarding U2G C27G A65U, the yeast fitness is at most 0.5.

In the case of U2G A15C U47G A69C, the yeast fitness is at most 0.5.

For U2G C4U C60A, the yeast fitness was at most 0.5. As for U2G C5G C11G G56C C61G, the yeast fitness was at most 0.5. The figure for U2G A36U C62G G63A is at most 0.5; for U2G G50C it is 0.6. Take U2G G50A: the yeast fitness is 0.888. The figure for U2G C5A A70C is at most 0.5. With U2G A14C A69C, the yeast fitness is at most 0.5. The figure for U2G C27U A40G G48A is 0.576; for U2G C24G C49A it is at most 0.5; for U2G G17A C33G G39C C55U it is at most 0.5.

U2G C4G A21C A69C: the yeast fitness is at most 0.5. With U2G A15C A36C A69U A70G, the yeast fitness was at most 0.5. Turning to U2G G9C G12A A42C C46A A65U, the yeast fitness was found to be 0.577.

As to U2G C5A U19A, the yeast fitness was 0.552.

Take U2G A14U U28A: the yeast fitness is at most 0.5. With U2G A20C G44A A45G, the yeast fitness amounted to 0.712. As for U2G A42C U47A, the yeast fitness stood at 0.573. The result for U2G C4U G6C C49G reads at most 0.5; that for U2G G48C, 0.849; that for U2G G48A, 0.94. Regarding U2G C27U A37C G52A G67A, the yeast fitness was at most 0.5.

Take U2G C49U G51C C55A: the yeast fitness was at most 0.5.

With U2G C5A C55G, the yeast fitness came out at 0.561.

U2G A65U: the yeast fitness was found to be 0.687.

As for U2G A65G, the yeast fitness was 1.11. For the variant U2G C46A, the yeast fitness came out at 0.808. Regarding U2G C22A A36G G52A C66A A69U, the yeast fitness was at most 0.5. With U2G A15G G17A, the yeast fitness is at most 0.5. For U2G A42C U47A G63C, the yeast fitness was determined as 0.55.

For the variant U2G C5U C31G, the yeast fitness worked out at 0.583. The result for U2G C22G U26C C27G C30A U32G C55G reads at most 0.5; that for U2G C33G G39C C55U, 0.523. For U2G G9C A20G A42C C46G C49U G68A A70U, the yeast fitness is at most 0.5. The result for U2G C30A A36G G39C A57G reads 0.709; that for U2G C4U G6C C31G, at most 0.5; that for U2G A45U C66U G67A, at most 0.5. As to U2G C31U A70U, the yeast fitness turned out to be 0.772. In the case of U2G A37C C61U G67A, the yeast fitness was at most 0.5.

Regarding U2G A40C G41C A42U, the yeast fitness was at most 0.5. U2G G6A G44A G67C: the yeast fitness is 0.531.

For the variant U2G C31G U35A A45U, the yeast fitness is at most 0.5. Turning to U2G A40C G68C, the yeast fitness was 0.54. The figure for U2C U64C G68A is 0.578; for U2G C24U A45C G48A G67A it is at most 0.5. Take U2G C27G C33U C49U: the yeast fitness is at most 0.5.

In the case of U2G C33U G58C, the yeast fitness stood at 0.566. For the variant U2G C60G, the yeast fitness is 0.592.

U2G C4U A40C: the yeast fitness was 0.627.

Take U2G A57C C62A A65C: the yeast fitness is at most 0.5. The figure for U2G G9C A15G G48C G51A is at most 0.5; for U2G G6A C27U A36U G68C it is at most 0.5; for U2G C22U C24G it is 0.596.
